Experimental data published in ChEMBL document CHEMBL5150043, “Discovery of Anthranilic Acid Derivatives as Difluoromethylornithine Adjunct Agents That Inhibit Far Upstream Element Binding Protein 1 (FUBP1) Function” (J Med Chem, 2022).
Calls of active or inactive are those of the source. The calls are words filed in the database; no cut-off is given here.

What was measured:
L3.6pl [1] = test: Inhibition of polyamine transport system in human L3.6pl cells assessed as reduction in [3H] spermidine uptake preincubated for 24 hrs followed by [3H]-spermidine addition and measured after 15 mins by scintillation counter method; format: cell-based; details: time 24.25 hrs
Procedure, shortened: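 L3.6pl cells pretreated 24 h with compound, then 3H-Spd added for 15 min; intracellular 3H-Spd measured; mean ± SD (n = 3).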

L3.6pl [2] = test: Inhibition of polyamine transport system in human L3.6pl cells assessed as reduction in [3H] spermidine uptake preincubated for 72 hrs in presence of DFMO followed by [3H]-spermidine addition and measured after 15 mins by scintillation counter method; format: cell-based; details: time 72.25 hrs
Procedure, shortened: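 L3.6pl cells incubated 72 h with DFMO alone or DFMO plus compound, then 3H-Spd added for 15 min; intracellular 3H-Spd measured; mean ± SD (n = 3).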

L3.6pl [3] = test: Inhibition of FUBP1/DNA FUSE region interaction in human […] cells assessed as reduction in c-myc protein level at 20 to 60 uM incubated for 24 hrs by Western blot analysis; format: cell-based; details: dose 20-60 µM
Procedure, shortened: (§1)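 Western blot of L3.6pl cells after 24 h compound treatment with matched DMSO loading; c-Myc, p21 and FUBP1 probed, GAPDH as loading control; at least three independent experiments.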

L3.6pl [4] = test: Inhibition of FUBP1/DNA FUSE region interaction in human […] cells assessed as increase in p21 protein level at 20 to 60 uM incubated for 24 hrs by Western blot analysis; format: cell-based; details: dose 20-60 µM; procedure, shortened: as §1
L3.6pl [5] = test: Decrease in intracellular polyamine level in human L3.6pl cells assessed as putrescine level at 60 uM incubated for 24 hrs by HPLC analysis; format: functional, cell-based
Procedure, shortened: (§2)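 L3.6pl cells incubated 24 h at 37 °C with compound (60 μM) or 0.6% DMSO vehicle; native intracellular polyamines then measured; mean ± SD (n = 3).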

L3.6pl [6] = test: Decrease in intracellular polyamine level in human L3.6pl cells assessed as spermidine level at 60 uM incubated for 24 hrs by HPLC analysis; format: functional, cell-based; procedure, shortened: as §2
[7] = Cytotoxicity against human L3.6pl cells assessed as inhibition of cell growth measured after 72 hrs by ATPlite assay; format: toxicity, cell-based
[8] = target: T1, Far upstream element-binding protein 1 (Homo sapiens) (UniProt Q96AE4); test: Binding affinity to recombinant GST tagged FUBP1 KH3-KH4 domain (unknown origin) assessed as decrease in FUBP1-FUSE DNA bound complex using 5'-IRDye700 tagged TGTATATTCCCTCGGG oligonucleotide as substrate at 30 to 60 uM measured for 30 mins by Gel shift assay relative to control; details: dose 30-60 µM, DDE = dose-dependent effect
T1 sequence (whole entry): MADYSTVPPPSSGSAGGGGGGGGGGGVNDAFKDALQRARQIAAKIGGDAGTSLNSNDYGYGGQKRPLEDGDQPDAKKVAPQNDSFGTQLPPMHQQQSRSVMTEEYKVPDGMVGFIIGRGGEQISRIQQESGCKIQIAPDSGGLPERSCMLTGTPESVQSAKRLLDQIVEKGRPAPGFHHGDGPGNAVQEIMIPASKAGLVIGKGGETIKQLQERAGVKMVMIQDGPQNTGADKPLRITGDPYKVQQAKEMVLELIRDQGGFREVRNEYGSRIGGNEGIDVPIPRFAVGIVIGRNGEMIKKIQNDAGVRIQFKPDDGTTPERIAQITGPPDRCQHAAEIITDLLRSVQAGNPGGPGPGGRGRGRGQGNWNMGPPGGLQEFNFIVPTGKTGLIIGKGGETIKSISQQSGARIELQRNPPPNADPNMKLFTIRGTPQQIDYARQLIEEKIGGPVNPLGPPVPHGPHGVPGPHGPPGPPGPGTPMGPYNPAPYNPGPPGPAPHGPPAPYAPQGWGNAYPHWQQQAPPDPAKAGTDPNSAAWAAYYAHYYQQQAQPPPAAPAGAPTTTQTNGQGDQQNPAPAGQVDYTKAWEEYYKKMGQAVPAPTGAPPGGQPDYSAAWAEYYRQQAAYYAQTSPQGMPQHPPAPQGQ

[9] = Inhibition of spermidine uptake chinese hamster CHO-K1 cells assessed as decrease in cell growth by measuring cellular ATP content measured after 48 hrs in presence of DFMO and spermidine by ATPlite assay; format: functional, cell-based; details: Cricetulus griseus, CHO-K1, 48 h
CHO-K1 [10] = test: Cytotoxicity against chinese hamster CHO-K1 cells assessed as decrease in cell viability measured after 48 hrs by ATPlite assay; format: toxicity, cell-based, Cricetulus griseus; details: cho-k1, 48 h
Procedure, shortened: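 CHO-K1 cells dosed alone in 384-well format in parallel with Assays 1 and 2; MTC taken as highest concentration giving ≥90% relative growth versus untreated control; typical error ±10% (n = 3).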

CHO-K1 [11] = test: Inhibition of spermidine uptake in chinese hamster CHO-K1 cells assessed as decrease in cell growth by measuring cellular ATP content measured after 48 hrs in presence of DFMO and spermidine by ATPlite assay; details: Cricetulus griseus, CHO-K1, 48 h
L3.6pl [12] = test: Inhibition of FUBP1/DNA FUSE region interaction in human […] cells assessed as decrease in c-myc mRNA level at 20 to 60 uM incubated for 24 hrs by qRT-PCR analysis; format: cell-based; details: dose 20-60 µM
Procedure, shortened: (§3)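 L3.6pl cells treated 24 h with compound or matched DMSO; p21 and c-Myc mRNA by qRT-PCR, normalized to β-actin; log mean ± SD (n = 2).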

L3.6pl [13] = test: Cytotoxicity against human L3.6pl cells assessed as cell viability measured after 72 hrs by ATPlite assay; format: toxicity, cell-based
Procedure, shortened: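 L3.6pl human pancreatic cancer cells in 96-well format were exposed to compound alone for 72 h. Growth was expressed relative to an untreated control. MTC is the highest concentration with relative growth still >90%. […] Data come from two or more experiments, each run in triplicate (n ≥ 6).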

L3.6pl [14] = test: Decrease in intracellular polyamine level in human L3.6pl cells assessed as total polyamine level at 60 uM incubated for 24 hrs by HPLC analysis; format: functional, cell-based; procedure, shortened: as §2
L3.6pl [15] = test: Decrease in intracellular polyamine level in human L3.6pl cells assessed as spermine level at 60 uM incubated for 24 hrs by HPLC analysis; format: functional, cell-based; procedure, shortened: as §2
L3.6pl [16] = test: Inhibition of FUBP1/DNA FUSE region interaction in human […] cells assessed as reduction in c-Myc FUSE DNA pull down at 60 uM incubated for 24 hrs by qRT-PCR analysis; format: cell-based
Procedure, shortened: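 ChIP: L3.6pl cells ± compound (60 μM) 24 h; crosslinked FUBP1–DNA immunoprecipitated with FUBP1 antibody, crosslink reversed, FUSE sequence upstream of c-Myc promoter amplified by qPCR; mean fold change ± SEM (n = 2).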

L3.6pl [17] = test: Inhibition of FUBP1/DNA FUSE region interaction in human […] cells assessed as increase in p21 mRNA level at 20 to 60 uM incubated for 24 hrs by qRT-PCR analysis; format: cell-based; details: dose 20-60 µM; procedure, shortened: as §3
[18] = Inhibition of spermidine uptake in human L3.6pl cells assessed as inhibition of cell growth by measuring cellular ATP content at MTC measured after 72 hrs in presence of DFMO and spermidine by ATPlite assay; format: functional
Procedure, shortened: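 L3.6pl cells with DFMO and spermidine over 72 h, compound dosed up to its MTC; ECx = percentage effect at the MTC on scale between DFMO-only (50%) and DFMO + Spd (100%) controls; average of ≥2 experiments in triplicate (n ≥ 6).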

L3.6pl [19] = test: Inhibition of polyamine uptake in human L3.6pl cells assessed as inhibition of Ant44-induced toxicity by measuring cellular ATP content at MTC measured after 72 hrs in presence of Ant44 by ATPlite assay; format: functional
Procedure, shortened: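 L3.6pl cells, Ant44 challenge over 72 h, compound dosed up to its MTC; ECx = percentage effect at the MTC on scale from Ant44-only (50% growth) to untreated (100%); average of ≥2 experiments in triplicate (n ≥ 6).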

SMILES | Activity (L3.6pl [5]) | Activity (L3.6pl [6]) | IC50 at 72 h [7] [µM] | EC50 [9] [µM] | MTC (CHO-K1 [10]) [µM] | EC50 (CHO-K1 [11]) [µM] | MTC (L3.6pl [13]) [µM] | further results
CNCCCCNCCCCNCc1cc(CNCCCCNCCCCNC)cc(CNCCCCNCCCCNC)c1 |  |  |  |  |  |  |  | inhibition (L3.6pl [1]): Active; inhibition (L3.6pl [2]): Active
COc1ccc(-c2cc(C(F)(F)F)n3nc(-c4cccs4)cc3n2)cc1OC |  |  |  |  |  |  |  | inhibition (L3.6pl [3]): Active; inhibition (L3.6pl [4]): Active
NCCCC(N)(C(=O)O)C(F)F (stereo not drawn) | Active | Active |  |  |  |  |  | 
COc1ccc(C(=O)Nc2ccc(N3CCN(c4cc(Cl)ccc4C)CC3)cc2C(=O)O)cc1 | Active | Active | 16.8 | > 40 | 13 | 8 | 8 | inhibition (L3.6pl [3]; DDE = dose-dependent effect): Dde; Activity [8]: Dde; inhibition (L3.6pl [12]): Active; inhibition (L3.6pl [4]; DDE = dose-dependent effect): Dde; Activity (L3.6pl [14]): Active; Activity (L3.6pl [15]): Active; inhibition (L3.6pl [16]): Active; inhibition (L3.6pl [17]): Active
COc1ccc(C(=O)Nc2ccc(N3CCN(c4ccccc4OC)CC3)cc2C(=O)O)cc1 |  |  | 13.3 | 9 | > 40 | 26 | 6 | inhibition (INH) [18]: 8%; inhibition (INH) (L3.6pl [19]): 25%
